Test results as given in ChEMBL document CHEMBL1148461, “Discovery of the first non-peptide full agonists for the human bradykinin B(2) receptor incorporating 4-(2-picolyloxy)quinoline and 1-(2-picolyl)benzimidazole frameworks” (J Med Chem, 2004).

How the values were obtained:
[1] = molecular target: T1, B2 bradykinin receptor (Homo sapiens) (UniProt P30411); experiment: (§1) Relative induced inositol phosphate formation in CHO cells expressing the human B2 receptor compared to bradykinin (10 nM); type: functional, cell-based
T1 sequence (whole entry): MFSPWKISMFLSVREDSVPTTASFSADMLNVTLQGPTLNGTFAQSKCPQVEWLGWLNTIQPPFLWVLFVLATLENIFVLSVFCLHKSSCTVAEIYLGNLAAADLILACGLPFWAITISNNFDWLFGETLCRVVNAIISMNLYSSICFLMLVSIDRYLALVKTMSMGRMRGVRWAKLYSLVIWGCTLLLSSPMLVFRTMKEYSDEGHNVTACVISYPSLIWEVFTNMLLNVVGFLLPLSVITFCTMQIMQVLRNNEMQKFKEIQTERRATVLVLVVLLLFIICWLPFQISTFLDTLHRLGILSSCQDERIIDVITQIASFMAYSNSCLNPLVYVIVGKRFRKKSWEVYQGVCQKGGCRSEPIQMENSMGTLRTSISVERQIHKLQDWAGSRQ
Summary of the method: (§2)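 Human B2-expressing CHO cells labeled with [3H]inositol (1 μCi/mL) for 24 h, preincubated with 10 mM LiCl, then exposed to compound for 30 min at 37 °C. Stopped with 5% TCA; IP1–IP3 separated by anion-exchange chromatography and counted. Basal radioactivity subtracted; response expressed relative to 10 nM BK.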

B2 bradykinin receptor [2] = molecular target: T2, B2 bradykinin receptor (Homo sapiens, UniProt P30411); experiment: Inhibition of [3H]BK (1.0 nM) binding to the human bradykinin receptor B2, expressed in CHO cells; type: cell-based
T2 sequence (P30411 whole entry): T1 sequence (whole entry)
Summary of the method: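 Whole CHO (dhfr-) cells stably expressing human B2, seeded 3.0 × 10^4 cells/well and cultured 1 day. Incubated with 1.0 nM [3H]BK plus test compound for 2 h at 4 °C in pH 7.2 HEPES/N-methyl-D-glucamine buffer with bacitracin, enalaprilat and 0.1% BSA. Cells lysed in SDS/NaOH for scintillation counting. Nonspecific binding with 1 μM BK; three experiments.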

B2 bradykinin receptor [3] = molecular target: T3, B2 bradykinin receptor (Cavia porcellus, UniProt O70526); experiment: Concentration required to inhibit specific binding of [3H]-BK(0.06 nM) to the bradykinin receptor B2
T3 sequence (O70526 whole entry): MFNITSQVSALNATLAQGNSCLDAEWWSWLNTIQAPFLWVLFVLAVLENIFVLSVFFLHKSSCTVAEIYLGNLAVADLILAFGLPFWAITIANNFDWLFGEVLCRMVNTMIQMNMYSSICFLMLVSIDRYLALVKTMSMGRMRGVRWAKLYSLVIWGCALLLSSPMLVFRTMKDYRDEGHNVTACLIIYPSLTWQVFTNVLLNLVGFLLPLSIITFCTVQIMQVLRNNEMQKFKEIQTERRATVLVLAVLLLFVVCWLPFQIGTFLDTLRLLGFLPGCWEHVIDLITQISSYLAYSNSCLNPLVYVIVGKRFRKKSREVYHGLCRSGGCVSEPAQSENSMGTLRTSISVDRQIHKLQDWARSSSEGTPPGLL
Summary of the method: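 Guinea pig (male Hartley) ileum membranes in pH 6.8 TES buffer with phenanthroline, bacitracin, DTT, captopril and 0.1% BSA; 0.2 mg protein/mL incubated with 0.06 nM [3H]BK and varying test concentrations, 60 min at room temperature; filtration on glass fiber filters, scintillation counting. Nonspecific binding with 1 μM unlabeled BK. IC50 averaged over at least three determinations.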

[4] = molecular target: T1, B2 bradykinin receptor (Homo sapiens); experiment: as §1; type: functional, cell-based; summary of the method: as §2; remark: listed apart in the source
[5] = molecular target: T1, B2 bradykinin receptor (Homo sapiens); experiment: Relative agonistic activity (10 uM) induced inositol phosphate formation in CHO cells expressing the human B2 receptor compared to bradykinin (10 nM); type: functional, cell-based; summary of the method: as §2
WI-38 [6] = experiment: Relative agonistic activity (10 uM) induced PGE-2 production in human fibroblast WI-38 cells compared to bradykinin (100 nM); type: functional
Summary of the method: (§3)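 WI-38 human fibroblasts seeded 1 × 10^5 cells/well in E-MEM with 1% FBS, cultured 24 h. Medium replaced with Hanks-BSA buffer, then test compound for 30 min at 37 °C. Supernatant PGE2 measured by EIA, with control (no compound) subtracted. Result expressed relative to 100 nM BK.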

WI-38 [7] = experiment: Relative agonistic activity (1 uM) induced PGE-2 production in human fibroblast WI-38 cells compared to bradykinin (100 nM); type: functional; summary of the method: as §3
B2 bradykinin receptor [8] = molecular target: T3, B2 bradykinin receptor; experiment: Concentration required to inhibit specific binding of [3H]-BK(0.06 nM) to the B2 receptor in guinea pig ileum membrane;; type: tissue-based
Summary of the method: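 Male Hartley guinea pig ileum membranes (homogenised, 1000g debris spin, 10000g pellet) at 0.2 mg protein/mL in pH 6.8 TES buffer with 1,10-phenanthroline, bacitracin, DTT, captopril, 0.1% BSA; incubated with 0.06 nM [3H]BK and varying compound concentrations, 60 min room temperature; GF/B filtration, scintillation counting. Nonspecific binding with 1 μM unlabeled BK; three experiments; IC50 averaged from ≥3 determinations.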

Relative agonistic activity [1] | IC50 (B2 bradykinin receptor [2]) | IC50 (B2 bradykinin receptor [3]) | Relative agonistic activity [4] | Relative agonistic activity [5] | IC50 (B2 bradykinin receptor [8]) | SMILES | Relative agonistic activity (WI-38 [6]) | Relative agonistic activity (WI-38 [7])
57% | 1.2 nM | 1.2 nM | 43.4% |  |  | CC(=O)Nc1ccc(/C=C/C(=O)NCC(=O)N(C)c2ccc(Cl)c(COc3cccc4c(OCc5ccccn5)cc(C)nc34)c2Cl)cn1 |  | 
 | 8.1 nM | 0.23 nM |  |  |  | CNC(=O)c1ccc(/C=C/C(=O)NCC(=O)N(C)c2ccc(Cl)c(COc3cccc4c(OC)cc(C)nc34)c2Cl)cc1 |  | 
47.4% | 0.4 nM |  | 36.7% |  |  | Cc1cc(OCc2ccccn2)c2cccc(OCc3c(Cl)ccc(N(C)C(=O)CNC(=O)/C=C/c4ccc(C(=O)Nc5ccncc5)cc4)c3Cl)c2n1 |  | 
53.7% | 2.6 nM | 20 nM |  | 66.4% |  | CCOC(=O)COc1cc(C)nc2c(OCc3c(Cl)ccc(N(C)C(=O)CNC(=O)/C=C/c4ccc(C(=O)NC)cc4)c3Cl)cccc12 |  | 
 | 0.91 nM | 4.2 nM |  |  |  | CCOC(=O)Cn1c(OC)nc2c(OCc3c(Cl)ccc(N(C)C(=O)CNC(=O)/C=C/c4ccc(NC(C)=O)nc4)c3Cl)cccc21 | 121% | 
73.9% | 0.69 nM |  | 54.9% |  |  | CNC(=O)c1ccc(/C=C/C(=O)NCC(=O)N(C)c2ccc(Cl)c(COc3cccc4c(OCc5ccccn5)cc(C)nc34)c2Cl)cc1OC |  | 
59.5% | 0.41 nM | 2.3 nM | 51.3% | 56.9% |  | CNC(=O)c1ccc(/C=C/C(=O)NCC(=O)N(C)c2ccc(Cl)c(COc3cccc4c(OCc5ccccn5)cc(C)nc34)c2Cl)cc1 | 140% | 81.2%
 | 34 nM | 0.19 nM |  |  |  | CCOc1cc(C)nc2c(OCc3c(Cl)ccc(N(C)C(=O)CNC(=O)/C=C/c4ccc(C(=O)NC)cc4)c3Cl)cccc12 |  | 
 | 0.68 nM |  |  |  |  | COc1nc2c(OCc3c(Cl)ccc(N(C)C(=O)CNC(=O)/C=C/c4ccc(NC(C)=O)nc4)c3Cl)cccc2n1Cc1ccccn1 | 89.5% | 114%
67.4% | 0.83 nM |  | 42.9% |  |  | Cc1cc(OCc2ccccn2)c2cccc(OCc3c(Cl)ccc(N(C)C(=O)CNC(=O)/C=C/c4ccc(N5CCCC5=O)cc4)c3Cl)c2n1 |  | 
 | 77 nM | 1.2 nM |  |  |  | CCCOc1cc(C)nc2c(OCc3c(Cl)ccc(N(C)C(=O)CNC(=O)/C=C/c4ccc(C(=O)NC)cc4)c3Cl)cccc12 |  | 
30.8% | 3.7 nM | 30 nM |  | 24.4% |  | CNC(=O)c1ccc(/C=C/C(=O)NCC(=O)N(C)c2ccc(Cl)c(COc3cccc4c(OCC(=O)N(C)C)cc(C)nc34)c2Cl)cc1 |  | 
 | 2.5 nM | 26 nM |  |  |  | COc1nc2c(OCc3c(Cl)ccc(N(C)C(=O)CNC(=O)/C=C/c4ccc(NC(C)=O)nc4)c3Cl)cccc2n1Cc1ccccc1 | 73.9% | 84.5%
34.3% | 1.4 nM |  | 22.3% |  |  | Cc1cc(OCc2ccccn2)c2cccc(OCc3c(Cl)ccc(N(C)C(=O)CNC(=O)/C=C/c4ccc(C(=O)N(C)C)cc4)c3Cl)c2n1 |  | 
57.6% | 1.4 nM |  | 50.5% |  |  | CNC(=O)c1ccc(/C=C/C(=O)NCC(=O)N(C)c2ccc(Cl)c(COc3cccc4c(OCc5ccccn5)cc(C)nc34)c2Cl)cn1 |  | 
 | 13 nM | 1.2 nM |  |  |  | CNC(=O)c1ccc(/C=C/C(=O)NCC(=O)N(C)c2ccc(Cl)c(COc3cccc4c(OC(C)C)cc(C)nc34)c2Cl)cc1 |  | 
40.3% | 2.4 nM |  | 39.8% |  |  | Cc1cc(OCc2ccccn2)c2cccc(OCc3c(Cl)ccc(N(C)C(=O)CNC(=O)/C=C/c4ccc(NC(=O)Cc5ccncc5)nc4)c3Cl)c2n1 |  | 
 |  |  |  |  |  | COc1nc2c(OCc3c(Cl)ccc(N(C)C(=O)CNC(=O)/C=C/c4ccc(NC(C)=O)nc4)c3Cl)cccc2n1C | 24.2% | 4.2%
26.9% | 0.56 nM |  | 42.3% |  | 6.1 nM | Cc1cc(OCc2ccccn2)c2cccc(OCc3c(Cl)ccc(N(C)C(=O)CNC(=O)/C=C/c4ccc(NC(=O)c5ccncc5)cc4)c3Cl)c2n1 |  | 
 | 3.5 nM | 4.6 nM |  |  |  | COCCn1c(OC)nc2c(OCc3c(Cl)ccc(N(C)C(=O)CNC(=O)/C=C/c4ccc(NC(C)=O)nc4)c3Cl)cccc21 | 54.8% | 38.3%
 | 61 nM | 25 nM |  |  |  | CNC(=O)c1ccc(/C=C/C(=O)NCC(=O)N(C)c2ccc(Cl)c(COc3cccc4c(OC5CCCC5)cc(C)nc34)c2Cl)cc1 |  | 
 | > 1000 nM | 50 nM |  |  |  | CNC(=O)c1ccc(/C=C/C(=O)NCC(=O)N(C)c2ccc(Cl)c(COc3cccc4c(OCC(=O)O)cc(C)nc34)c2Cl)cc1 |  | 
